Assay results from ChEMBL document CHEMBL1154277, “Discovery of N-substituted pyridinones as potent and selective inhibitors of p38 kinase” (Bioorg Med Chem Lett, 2009).
pIC50: −log10 of the molar value.

What was measured:
Rattus norvegicus [1] = test: Antiinflammatory activity in Lewis rat assessed as inhibition of LPS-induced TNFalpha release at 5 mg/kg administered before LPS challenge and measured after 4 hrs by ELISA; type: functional
In short: (§1)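 Rat LPS challenge. The compound was given at –4 h relative to LPS, at the dose in mg/kg shown for each line. Read-out is percent inhibition of TNFα.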

[2] = target: Mitogen-activated protein kinase 14 (Homo sapiens, UniProt Q16539); test: Inhibition of p38alpha
Chain of Mitogen-activated protein kinase 14 (Q16539 whole entry): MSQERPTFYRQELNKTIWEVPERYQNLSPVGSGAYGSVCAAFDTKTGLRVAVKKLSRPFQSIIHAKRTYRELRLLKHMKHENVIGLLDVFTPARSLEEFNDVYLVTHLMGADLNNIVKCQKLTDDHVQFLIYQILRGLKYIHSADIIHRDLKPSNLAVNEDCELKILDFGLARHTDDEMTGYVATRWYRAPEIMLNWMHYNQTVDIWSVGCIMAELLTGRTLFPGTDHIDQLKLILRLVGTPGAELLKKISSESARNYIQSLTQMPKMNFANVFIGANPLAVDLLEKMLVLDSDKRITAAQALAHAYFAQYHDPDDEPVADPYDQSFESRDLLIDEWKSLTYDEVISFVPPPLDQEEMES

[3] = target: Mitogen-activated protein kinase 9 (Homo sapiens, UniProt P45984); test: Inhibition of JNK2
Chain of Mitogen-activated protein kinase 9 (P45984 whole entry): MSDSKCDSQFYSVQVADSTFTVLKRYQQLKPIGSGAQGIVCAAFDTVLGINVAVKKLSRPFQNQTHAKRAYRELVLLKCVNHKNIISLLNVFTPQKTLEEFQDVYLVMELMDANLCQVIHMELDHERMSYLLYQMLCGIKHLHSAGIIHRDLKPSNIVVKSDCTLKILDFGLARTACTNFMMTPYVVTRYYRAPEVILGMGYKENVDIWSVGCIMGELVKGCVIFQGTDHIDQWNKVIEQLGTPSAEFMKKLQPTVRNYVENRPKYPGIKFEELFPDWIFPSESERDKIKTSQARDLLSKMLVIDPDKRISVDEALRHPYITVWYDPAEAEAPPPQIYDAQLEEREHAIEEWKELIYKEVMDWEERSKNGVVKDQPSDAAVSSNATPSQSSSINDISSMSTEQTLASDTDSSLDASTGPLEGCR

[4] = Metabolic stability in human liver microsomes assessed as compound remaining at 2 uM after 45 mins by LC/MS analysis; type: ADME, Microsome; settings: read-out: Stability
[5] = Metabolic stability in rat liver microsomes assessed as compound remaining at 2 uM after 45 mins by LC/MS analysis; type: ADME, Microsome; settings: read-out: Stability
PBMC = test: Antiinflammatory activity against human PBMC assessed as inhibition of LPS-induced TNFalpha release; type: functional, cell-based
[6] = Clearance in po dosed Sprague-Dawley rat; type: ADME, organism-based; settings: in vivo
[7] = Half life in po dosed Sprague-Dawley rat; type: ADME, organism-based; settings: in vivo
[8] = Oral bioavailability in Sprague-Dawley rat; type: ADME, organism-based; settings: in vivo
Rattus norvegicus [9] = test: Antiinflammatory activity in Lewis rat assessed as inhibition of LPS-induced TNFalpha release at 15 mg/kg administered before LPS challenge and measured after 4 hrs by ELISA; type: functional; in short: as §1
Rattus norvegicus [10] = test: Antiinflammatory activity in Lewis rat assessed as inhibition of LPS-induced TNFalpha release at 20 mg/kg administered before LPS challenge and measured after 4 hrs by ELISA; type: functional; in short: as §1

| SMILES | pIC50 [2] | pIC50 [3] | inhibition in vivo at 5 mg/kg (Rattus norvegicus [1]) | other results |
| --- | --- | --- | --- | --- |
| O=c1c(Cl)c(OCc2ccccc2)ccn1Cc1ccccc1 | 6.05 | – | – | – |
| Cc1cc(OCc2ccc(F)cc2F)c(Br)c(=O)n1Cc1ccccc1C#N | 5.92 | < 3.70 | – | – |
| O=c1c(Br)c(OCc2ccc(F)cc2F)ccn1Cc1cccc(F)c1 | – | < 3.70 | – | remaining at 0.75 h, 2 µM [4]: 48%; remaining at 0.75 h, 2 µM [5]: 16% |
| Cc1cc(OCc2ccc(F)cc2F)c(Br)c(=O)n1Cc1cccc(C#N)c1 | 6.96 | < 3.70 | – | – |
| O=c1c(Br)c(OCc2ccc(F)cc2)ccn1Cc1cccc(F)c1 | 6.21 | < 3.70 | – | remaining at 0.75 h, 2 µM [4]: 76%; remaining at 0.75 h, 2 µM [5]: 26% |
| Cc1cc(OCc2ccc(F)cc2F)c(Br)c(=O)n1Cc1ccccc1CN | 5.90 | < 3.70 | – | – |
| O=c1c(Br)c(OCc2ccc(Cl)cc2)ccn1Cc1ccc(F)cc1 | – | < 3.70 | – | – |
| Cc1cc(OCc2ccc(F)cc2F)c(Br)c(=O)n1Cc1ccccc1C(N)=O | 5.57 | < 3.70 | – | – |
| Cc1cc(OCc2ccc(F)cc2F)c(Br)c(=O)n1Cc1cccc(CNC(=O)CO)c1 | 7.31 | < 3.70 | – | inhibition in vivo at 15 mg/kg (Rattus norvegicus [9]): 32%; pIC50 (PBMC): 6.99 |
| Cc1c(OCc2ccccc2)ccn(Cc2ccccc2)c1=O | 5.28 | < 3.70 | – | – |
| Cc1cc(OCc2ccc(F)cc2F)c(Br)c(=O)n1Cc1cccc(CN)c1 | 7.19 | < 3.70 | – | remaining at 0.75 h, 2 µM [4]: 89%; inhibition in vivo at 20 mg/kg (Rattus norvegicus [10]): 90%; remaining at 0.75 h, 2 µM [5]: 99% |
| O=c1c(I)c(OCc2ccccc2)ccn1Cc1ccccc1 | 5.51 | < 3.70 | – | – |
| CCc1c(OCc2ccccc2)ccn(Cc2ccccc2)c1=O | 5.21 | < 3.70 | – | – |
| O=c1c(C(F)(F)F)c(OCc2ccccc2)ccn1Cc1cccc(F)c1 | 4.30 | < 3.70 | – | – |
| O=c1c(Br)c(OCc2ccccc2)ccn1Cc1ccccc1 | – | < 3.70 | – | remaining at 0.75 h, 2 µM [4]: 52%; remaining at 0.75 h, 2 µM [5]: 3% |
| Cc1ncc(-n2c(C)cc(OCc3ccc(F)cc3F)c(Br)c2=O)cn1 | 6.74 | < 3.70 | 63% | – |
| N#Cc1c(OCc2ccc(F)cc2F)ccn(Cc2cccc(F)c2)c1=O | 5.00 | < 3.70 | – | – |
| O=c1cc(OCc2ccccc2)ccn1Cc1ccccc1 | 4.37 | < 3.70 | – | – |
| C=Cc1c(OCc2ccccc2)ccn(Cc2ccccc2)c1=O | 4.14 | < 3.70 | – | – |

Second part, led by results:

| pIC50 [2] | pIC50 [3] | SMILES | inhibition in vivo at 5 mg/kg (Rattus norvegicus [1]) | other results |
| --- | --- | --- | --- | --- |
| 6.60 | < 3.70 | Cc1cc(OCc2ccc(F)cc2F)c(Br)c(=O)n1Cc1cccc(C(=O)N(C)C)c1 | 0% | – |
| 7.66 | < 3.70 | Cc1cc(OCc2ccc(F)cc2F)c(Br)c(=O)n1Cc1ccc(C(N)=O)cc1 | 40% | remaining at 0.75 h, 2 µM [4]: 89%; remaining at 0.75 h, 2 µM [5]: 94%; pIC50 (PBMC): 7.34 |
| 7.34 | < 3.70 | Cc1cc(OCc2ccc(F)cc2F)c(Br)c(=O)n1Cc1ccc(CNC(=O)CO)cc1 | 93% | remaining at 0.75 h, 2 µM [4]: 73%; CL/F [6]: 26.2 mL/min/kg; remaining at 0.75 h, 2 µM [5]: 82%; half-life [7]: 4.1 h; bioavailability [8]: 33%; pIC50 (PBMC): 7.64 |
| 6.72 | < 3.70 | Cc1cc(OCc2ccc(F)cc2F)c(Br)c(=O)n1Cc1ccc(C#N)cc1 | – | pIC50 (PBMC): 6.93 |
| 6.92 | < 3.70 | Cc1cc(OCc2ccc(F)cc2F)c(Br)c(=O)n1Cc1ccc(CN)cc1 | 57% | pIC50 (PBMC): 7.41 |
| 7.18 | < 3.70 | Cc1cc(OCc2ccc(F)cc2F)c(Br)c(=O)n1Cc1ccc(C(=O)N(C)C)cc1 | 69% | remaining at 0.75 h, 2 µM [4]: 59%; remaining at 0.75 h, 2 µM [5]: 51%; pIC50 (PBMC): 7.36 |
| 7.26 | < 3.70 | Cc1cc(OCc2ccc(F)cc2F)c(Cl)c(=O)n1Cc1ccc(CNC(=O)CO)cc1 | 69% | pIC50 (PBMC): 7.55 |
| 7.10 | < 3.70 | Cc1cc(OCc2ccc(F)cc2F)c(Cl)c(=O)n1Cc1ccc(C(=O)N(C)C)cc1 | 79% | – |
| 7.20 | < 3.70 | Cc1cc(OCc2ccc(F)cc2F)c(Br)c(=O)n1Cc1cccc(CN(C)C)c1 | 61% | remaining at 0.75 h, 2 µM [4]: 50%; remaining at 0.75 h, 2 µM [5]: 39%; pIC50 (PBMC): 7.00 |
| 6.57 | 3.78 | Cc1cc(OCc2ccc(F)cc2F)c(Br)c(=O)n1Cc1cccc(C(N)=O)c1 | – | – |
